The target of one assay is Carbonic anhydrase 1 (Homo sapiens, UniProt P00915). As to the kind of experiment: Inhibition of human recombinant carbonic anhydrase 1 expressed in Escherichia coli by stopped flow CO2 hydration assay.
The target of a further assay is Carbonic anhydrase 2 (Homo sapiens, UniProt P00918). Put plainly: Inhibition of human recombinant carbonic anhydrase 2 expressed in Escherichia coli by stopped flow CO2 hydration assay.
A further assay addresses Carbonic anhydrase 9 (Homo sapiens, UniProt Q16790).
The test system of assay [1] is MCF7. Put plainly: Induction of apoptosis in human MCF7 cells assessed as total apoptotic cells by Annexin V-FITC/propidium iodide staining based flow cytometry (reference value: 1.54%). Type of assay: functional. A general note: A flow cytometer gives signals particle by particle.
Assay [2] relates to MCF7. Put plainly: Induction of apoptosis in human MCF7 cells assessed as necrotic cells by Annexin V-FITC/propidium iodide staining based flow cytometry (reference value: 0.35%). Type of assay: functional.
In assay [3] the test system is MCF7. As to the kind of experiment: Induction of cell cycle arrest in human MCF7 cells assessed as accumulation at G0/G1 phase at IC50 after 24 hrs by propidium iodide staining based flow cytometric analysis (reference value: 56.27%). Type of assay: functional.
In assay [4] the test system is MCF7. Put plainly: Induction of cell cycle arrest in human MCF7 cells assessed as accumulation at S phase at IC50 after 24 hrs by propidium iodide staining based flow cytometric analysis (reference value: 41.36%). Format: functional.
Assay [5] has as its system MCF7. As to the kind of experiment: Antiproliferative activity against human MCF7 cells measured after 48 hrs under normoxia condition by MTT assay. To be noted: MCF7, 48 h. Type of assay: functional, cell-based. In outline: (§1)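 MCF-7 (ATCC) grown in DMEM with 10% heat-inactivated FBS, 1% L-glutamine (2.5 mM), HEPES (10 mM), 50 µg/mL gentamycin, at 37 C, 5% CO2. Hypoxia induced chemically with CoCl2 (100 µM); normoxic cells without it. Viability by MTT colorimetric assay after 48 h exposure; IC50 is the concentration giving 50% growth inhibition relative to untreated controls.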
Background: Tetrazolium dyes change colour on reduction, which living cells bring about.

In assay [6] the test system is MCF7. As to the kind of experiment: Induction of apoptosis in human MCF7 cells assessed as late apoptotic cells by Annexin V-FITC/propidium iodide staining based flow cytometry (reference value: 0.49%). Type of assay: functional.
Assay [7] concerns MCF7. As to the kind of experiment: Induction of cell cycle arrest in human MCF7 cells assessed as accumulation at G2/M phase at IC50 after 24 hrs by propidium iodide staining based flow cytometric analysis (reference value: 2.37%). Type of assay: functional.
In assay [8] the test system is MCF7. Put plainly: Antiproliferative activity against human MCF7 cells measured after 48 hrs under hypoxia condition by MTT assay. Type of assay: functional, cell-based. To be noted: MCF7, 48 h. In outline: as §1
In assay [9] the test system is MCF7. As to the kind of experiment: Induction of apoptosis in human MCF7 cells assessed as early apoptotic cells by Annexin V-FITC/propidium iodide staining based flow cytometry (reference value: 1.05%). Type of assay: functional.
Assay [10] has as its system MCF7. Put plainly: Induction of cell cycle arrest in human MCF7 cells assessed as accumulation at Pre-G1 phase at IC50 after 24 hrs by propidium iodide staining based flow cytometric analysis (reference value: 1.89%). Format: functional.

The values that follow come from ChEMBL document CHEMBL4351020, “Application of hydrazino and hydrazido linkers to connect benzenesulfonamides with hydrophilic/phobic tails for targeting the middle region of human carbonic anhydrases active site: Selective inhibitors of hCA IX” (Eur J Med Chem, 2019).

Chain of Carbonic anhydrase 1 (P00915 whole entry): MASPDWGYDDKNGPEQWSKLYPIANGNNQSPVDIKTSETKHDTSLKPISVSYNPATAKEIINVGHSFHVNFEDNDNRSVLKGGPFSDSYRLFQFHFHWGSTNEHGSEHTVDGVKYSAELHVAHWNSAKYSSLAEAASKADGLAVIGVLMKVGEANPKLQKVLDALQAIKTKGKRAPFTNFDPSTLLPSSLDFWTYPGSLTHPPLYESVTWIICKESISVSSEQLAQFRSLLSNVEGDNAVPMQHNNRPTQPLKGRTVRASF

Regarding `C/C(=N\Nc1ccc(S(N)(=O)=O)cc1)c1ccc(N2CCOCC2)cc1`, the Ki at Carbonic anhydrase 1 is 0.149 µM; on Carbonic anhydrase 2, 0.0656 µM; on Carbonic anhydrase 9 it was 0.0089 µM.

Regarding `C/C(=N\Nc1ccc(S(N)(=O)=O)cc1)c1ccc(N2CCCCC2)cc1`, the results for the inhibition constant Ki at Carbonic anhydrase 1, at Carbonic anhydrase 2 and at Carbonic anhydrase 9 were 0.111 µM, 0.0692 µM and 0.0072 µM, respectively.

As for `NS(=O)(=O)c1ccc(C(=O)N/N=C/c2ccc(N3CCOCC3)cc2)cc1`, the Ki is 0.175 µM on Carbonic anhydrase 1, 0.0156 µM on Carbonic anhydrase 2 and 0.0086 µM at Carbonic anhydrase 9.

For `NS(=O)(=O)c1ccc(C(=O)N/N=C/c2ccc(-n3ccnc3)cc2)cc1`, the Activity was 16.22% with MCF7 [1]; 3.14% with MCF7 [2]; 36.49% in the assay on MCF7 [3]; 29.66% in the assay with MCF7 [4]; 11.93% with MCF7 [6]; 33.85% in the assay on MCF7 [7]. For the same molecule, the Activity in the assay on MCF7 [9] stood at 4.29%; in the assay with MCF7 [10], 19.36%. Also, the Ki at Carbonic anhydrase 1 amounted to 0.13 µM; at Carbonic anhydrase 2, 0.0082 µM; on Carbonic anhydrase 9, 0.0101 µM. The figures for the IC50 with MCF7 [5] and in the assay on MCF7 [8] were 3.32 µM and 8.53 µM, respectively.

Take `NS(=O)(=O)c1ccc(N/N=C/c2ccc(-n3ccnc3)cc2)cc1`: the Ki amounted to 0.0768 µM on Carbonic anhydrase 1, 0.0179 µM on Carbonic anhydrase 2 and 0.0146 µM on Carbonic anhydrase 9.

Consider `C/C(=N\Nc1ccc(S(N)(=O)=O)cc1)c1ccc(N2CCN(C)CC2)cc1`, for which the values for the Ki on Carbonic anhydrase 1, at Carbonic anhydrase 2 and on Carbonic anhydrase 9 were 0.266 µM, 0.0895 µM and 0.002 µM, respectively. The IC50 in the assay with MCF7 [5] turned out to be 7.72 µM; in the assay on MCF7 [8] it was 17.3 µM.

Turning to `NS(=O)(=O)c1ccc(N/N=C/c2ccc(N3CCCCC3)cc2)cc1`, the values for the Ki at Carbonic anhydrase 1, at Carbonic anhydrase 2 and at Carbonic anhydrase 9 were 0.101 µM, 0.024 µM and 0.0209 µM, respectively.

In the case of `NS(=O)(=O)c1ccc(N/N=C/c2ccc(N3CCOCC3)cc2)cc1`, the Ki was 0.0874 µM on Carbonic anhydrase 1, 0.0345 µM on Carbonic anhydrase 2 and 0.0165 µM on Carbonic anhydrase 9.

Consider `NS(=O)(=O)c1ccc(C(=O)N/N=C/c2ccc(-n3nnc4ccccc43)cc2)cc1`, for which the figures for the Ki at Carbonic anhydrase 1, at Carbonic anhydrase 2 and on Carbonic anhydrase 9 were 0.357 µM, 0.0623 µM and 0.0237 µM, respectively.

As for `NS(=O)(=O)c1ccc(C(=O)N/N=C/c2ccc(N3CCCC3)cc2)cc1`, the Ki amounted to 0.347 µM on Carbonic anhydrase 1, 0.0125 µM at Carbonic anhydrase 2 and 0.0031 µM at Carbonic anhydrase 9.

In the case of `NS(=O)(=O)c1ccc(N/N=C/c2ccc(N3CCCC3)cc2)cc1`, the figures for the Ki at Carbonic anhydrase 1, at Carbonic anhydrase 2 and on Carbonic anhydrase 9 were 0.0962 µM, 0.0299 µM and 0.0194 µM, respectively.

In turn, `C/C(=N\NC(=O)c1ccc(S(N)(=O)=O)cc1)c1ccc(N2C(=O)c3c(Cl)c(Cl)c(Cl)c(Cl)c3C2=O)cc1` gave a Ki at Carbonic anhydrase 9 of 0.0173 µM.

Take `NS(=O)(=O)c1ccc(N/N=C/c2ccc(-n3nnc4ccccc43)cc2)cc1`: the Ki was 0.24 µM on Carbonic anhydrase 1, 0.0946 µM on Carbonic anhydrase 2 and 0.0463 µM on Carbonic anhydrase 9.

For `NS(=O)(=O)c1ccc(C(=O)N/N=C/c2ccc(N3CCCCC3)cc2)cc1`, the values for the Ki at Carbonic anhydrase 1, at Carbonic anhydrase 2 and at Carbonic anhydrase 9 were 0.153 µM, 0.0093 µM and 0.0033 µM, respectively.

Regarding `C/C(=N\Nc1ccc(S(N)(=O)=O)cc1)c1ccc(N2CCCC2)cc1`, the Ki turned out to be 0.0954 µM at Carbonic anhydrase 1, 0.0577 µM at Carbonic anhydrase 2 and 0.0183 µM on Carbonic anhydrase 9.

By Ki is commonly meant the equilibrium dissociation constant of an inhibitor or competing ligand from its target. Usually IC50 stands for the concentration that inhibits the measured activity by half. Read a low IC50 as greater potency.
